Data published in ChEMBL document CHEMBL2331542, “Synthesis and in vitro antibacterial activity of quinolone/naphthyridone derivatives containing 3-alkoxyimino-4-(methyl)aminopiperidine scaffolds” (2013).
Converted amounts (≈) assume the structure as drawn.

Experiments:
Format in all cases: functional
Escherichia coli [1] = assay: Antibacterial activity against extended-spectrum beta-lactamase-producing Escherichia coli isolate 12-4
Summary of the method: (§1)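 MIC determined in vitro by a standard technique and defined as the lowest compound concentration giving complete inhibition of bacterial growth. The Gram-positive and Gram-negative panels were tested alongside gemifloxacin, levofloxacin and ciprofloxacin reference drugs.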

Escherichia coli [2] = assay: Antibacterial activity against extended-spectrum beta-lactamase-producing Escherichia coli isolate 12-2; summary of the method: as §1
Escherichia coli [3] = assay: Antibacterial activity against extended-spectrum beta-lactamase-producing Escherichia coli isolate 12-1; summary of the method: as §1
Escherichia coli [4] = assay: Antibacterial activity against Escherichia coli isolate 12-5; summary of the method: as §1
Escherichia coli [5] = assay: Antibacterial activity against Escherichia coli isolate 12-4; summary of the method: as §1
Escherichia coli [6] = assay: Antibacterial activity against Escherichia coli isolate 12-1; summary of the method: as §1
Escherichia coli [7] = assay: Antibacterial activity against Escherichia coli ATCC 25922; summary of the method: as §1
Streptococcus pneumoniae [8] = assay: Antibacterial activity against Streptococcus pneumoniae isolate 12-5; summary of the method: as §1
Streptococcus pneumoniae [9] = assay: Antibacterial activity against Streptococcus pneumoniae isolate 12-2; summary of the method: as §1
[10] = tested on: Staphylococcus epidermidis; assay: Antibacterial activity against methicillin-resistant Staphylococcus epidermidis isolate 12-35
Summary of the method: (§2)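 MIC determined in vitro by standard techniques, defined as the lowest compound concentration giving complete inhibition of bacterial growth. Gemifloxacin, levofloxacin and ciprofloxacin were tested alongside as reference drugs.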

[11] = tested on: Staphylococcus epidermidis; assay: Antibacterial activity against methicillin-resistant Staphylococcus epidermidis isolate 12-33; summary of the method: as §2
[12] = tested on: Staphylococcus epidermidis; assay: Antibacterial activity against methicillin-resistant Staphylococcus epidermidis isolate 12-5; summary of the method: as §2
[13] = tested on: Staphylococcus epidermidis; assay: Antibacterial activity against methicillin-sensitive Staphylococcus epidermidis isolate 12-3; summary of the method: as §1
[14] = tested on: Staphylococcus epidermidis; assay: Antibacterial activity against methicillin-sensitive Staphylococcus epidermidis isolate 12-2; summary of the method: as §1
[15] = tested on: Staphylococcus epidermidis; assay: Antibacterial activity against methicillin-sensitive Staphylococcus epidermidis isolate 12-1; summary of the method: as §1
Staphylococcus aureus [16] = assay: Antibacterial activity against methicillin-resistant Staphylococcus aureus isolate 12-15; summary of the method: as §2
Staphylococcus aureus [17] = assay: Antibacterial activity against methicillin-resistant Staphylococcus aureus isolate 12-13; summary of the method: as §2
Staphylococcus aureus [18] = assay: Antibacterial activity against methicillin-resistant Staphylococcus aureus isolate 12-3; summary of the method: as §2
Staphylococcus aureus [19] = assay: Antibacterial activity against methicillin-sensitive Staphylococcus aureus isolate 12-10; summary of the method: as §1
Staphylococcus aureus [20] = assay: Antibacterial activity against methicillin-sensitive Staphylococcus aureus isolate 12-7; summary of the method: as §1
Staphylococcus aureus [21] = assay: Antibacterial activity against methicillin-sensitive Staphylococcus aureus isolate 12-6; summary of the method: as §1
Staphylococcus aureus [22] = assay: Antibacterial activity against Staphylococcus aureus […]; summary of the method: as §1
Pseudomonas aeruginosa [23] = assay: Antibacterial activity against Pseudomonas aeruginosa isolate 12-2; summary of the method: as §1
Pseudomonas aeruginosa [24] = assay: Antibacterial activity against Pseudomonas aeruginosa isolate 12-1; summary of the method: as §1
Pseudomonas aeruginosa [25] = assay: Antibacterial activity against Pseudomonas aeruginosa ATCC 27853; summary of the method: as §1
Klebsiella pneumoniae [26] = assay: Antibacterial activity against extended-spectrum beta-lactamase-producing Klebsiella pneumoniae isolate 12-4; summary of the method: as §1
Klebsiella pneumoniae [27] = assay: Antibacterial activity against extended-spectrum beta-lactamase-producing Klebsiella pneumoniae isolate 12-2; summary of the method: as §1
Klebsiella pneumoniae [28] = assay: Antibacterial activity against extended-spectrum beta-lactamase-producing Klebsiella pneumoniae isolate 12-1; summary of the method: as §1
Klebsiella pneumoniae [29] = assay: Antibacterial activity against Klebsiella pneumoniae isolate 12-4; summary of the method: as §1
Klebsiella pneumoniae [30] = assay: Antibacterial activity against Klebsiella pneumoniae isolate 12-2; summary of the method: as §1
Klebsiella pneumoniae [31] = assay: Antibacterial activity against Klebsiella pneumoniae isolate 12-1; summary of the method: as §1

CNC1CCN(c2nc3c(cc2F)c(=O)c(C(=O)O)cn3C2CC2)C/C1=N\OC (stereo not drawn)
MIC (Escherichia coli [1]): 16 µg/mL (≈ 39.7 µM) | MIC (Escherichia coli [2]): > 128 µg/mL | MIC (Escherichia coli [3]): > 128 µg/mL | MIC (Escherichia coli [4]): > 128 µg/mL | MIC (Escherichia coli [5]): > 128 µg/mL | MIC (Escherichia coli [6]): 4 µg/mL (≈ 9.92 µM) | MIC (Escherichia coli [7]): 0.125 µg/mL (≈ 0.31 µM) | MIC (Streptococcus pneumoniae [8]): 0.5 µg/mL (≈ 1.24 µM) | MIC (Streptococcus pneumoniae [9]): 0.5 µg/mL (≈ 1.24 µM) | MIC [10]: 0.25 µg/mL (≈ 0.62 µM) | MIC [11]: 0.06 µg/mL (≈ 0.149 µM) | MIC [12]: 0.25 µg/mL (≈ 0.62 µM) | MIC [13]: 0.5 µg/mL (≈ 1.24 µM) | MIC [14]: 2 µg/mL (≈ 4.96 µM) | MIC [15]: 0.5 µg/mL (≈ 1.24 µM) | MIC (Staphylococcus aureus [16]): 1 µg/mL (≈ 2.48 µM) | MIC (Staphylococcus aureus [17]): 1 µg/mL (≈ 2.48 µM) | MIC (Staphylococcus aureus [18]): 1 µg/mL (≈ 2.48 µM) | MIC (Staphylococcus aureus [19]): 0.25 µg/mL (≈ 0.62 µM) | MIC (Staphylococcus aureus [20]): 0.5 µg/mL (≈ 1.24 µM) | MIC (Staphylococcus aureus [21]): 0.25 µg/mL (≈ 0.62 µM) | MIC (Staphylococcus aureus [22]): 0.5 µg/mL (≈ 1.24 µM) | MIC (Pseudomonas aeruginosa [23]): 16 µg/mL (≈ 39.7 µM) | MIC (Pseudomonas aeruginosa [24]): 16 µg/mL (≈ 39.7 µM) | MIC (Pseudomonas aeruginosa [25]): 2 µg/mL (≈ 4.96 µM) | MIC (Klebsiella pneumoniae [26]): 0.125 µg/mL (≈ 0.31 µM) | MIC (Klebsiella pneumoniae [27]): 16 µg/mL (≈ 39.7 µM) | MIC (Klebsiella pneumoniae [28]): 16 µg/mL (≈ 39.7 µM) | MIC (Klebsiella pneumoniae [29]): 0.125 µg/mL (≈ 0.31 µM) | MIC (Klebsiella pneumoniae [30]): 0.5 µg/mL (≈ 1.24 µM) | MIC (Klebsiella pneumoniae [31]): 0.5 µg/mL (≈ 1.24 µM)

CCO/N=C1\CN(c2c(F)cc3c(=O)c(C(=O)O)cn4c3c2OC[C@@H]4C)CCC1NC (stereo partly drawn)
MIC (Escherichia coli [1]): 64 µg/mL (≈ 148 µM) | MIC (Escherichia coli [2]): > 128 µg/mL | MIC (Escherichia coli [3]): > 128 µg/mL | MIC (Escherichia coli [4]): > 128 µg/mL | MIC (Escherichia coli [5]): > 128 µg/mL | MIC (Escherichia coli [6]): 4 µg/mL (≈ 9.25 µM) | MIC (Escherichia coli [7]): 16 µg/mL (≈ 37 µM) | MIC (Streptococcus pneumoniae [8]): 8 µg/mL (≈ 18.5 µM) | MIC (Streptococcus pneumoniae [9]): 1 µg/mL (≈ 2.31 µM) | MIC [10]: 0.5 µg/mL (≈ 1.16 µM) | MIC [11]: 8 µg/mL (≈ 18.5 µM) | MIC [12]: 0.5 µg/mL (≈ 1.16 µM) | MIC [13]: 0.5 µg/mL (≈ 1.16 µM) | MIC [14]: 2 µg/mL (≈ 4.62 µM) | MIC [15]: 0.5 µg/mL (≈ 1.16 µM) | MIC (Staphylococcus aureus [16]): 1 µg/mL (≈ 2.31 µM) | MIC (Staphylococcus aureus [17]): 1 µg/mL (≈ 2.31 µM) | MIC (Staphylococcus aureus [18]): 1 µg/mL (≈ 2.31 µM) | MIC (Staphylococcus aureus [19]): > 128 µg/mL | MIC (Staphylococcus aureus [20]): 128 µg/mL (≈ 296 µM) | MIC (Staphylococcus aureus [21]): 1 µg/mL (≈ 2.31 µM) | MIC (Staphylococcus aureus [22]): 0.5 µg/mL (≈ 1.16 µM) | MIC (Pseudomonas aeruginosa [23]): 8 µg/mL (≈ 18.5 µM) | MIC (Pseudomonas aeruginosa [24]): 16 µg/mL (≈ 37 µM) | MIC (Pseudomonas aeruginosa [25]): 32 µg/mL (≈ 74 µM) | MIC (Klebsiella pneumoniae [26]): > 128 µg/mL | MIC (Klebsiella pneumoniae [27]): 32 µg/mL (≈ 74 µM) | MIC (Klebsiella pneumoniae [28]): 8 µg/mL (≈ 18.5 µM) | MIC (Klebsiella pneumoniae [29]): 1 µg/mL (≈ 2.31 µM) | MIC (Klebsiella pneumoniae [30]): 1 µg/mL (≈ 2.31 µM) | MIC (Klebsiella pneumoniae [31]): 2 µg/mL (≈ 4.62 µM)

O=C(O)c1cn(C2CC2)c2cc(N3CCNCC3)c(F)cc2c1=O [CIPROFLOXACIN]
MIC [10]: 0.015 µg/mL (≈ 0.0453 µM) | MIC [11]: 0.015 µg/mL (≈ 0.0453 µM) | MIC [12]: 0.015 µg/mL (≈ 0.0453 µM) | MIC [13]: 0.06 µg/mL (≈ 0.181 µM) | MIC [14]: 0.5 µg/mL (≈ 1.51 µM) | MIC [15]: 0.06 µg/mL (≈ 0.181 µM) | MIC (Staphylococcus aureus [19]): 0.25 µg/mL (≈ 0.754 µM) | MIC (Staphylococcus aureus [20]): 64 µg/mL (≈ 193 µM) | MIC (Staphylococcus aureus [22]): 0.25 µg/mL (≈ 0.754 µM) | MIC (Pseudomonas aeruginosa [23]): 16 µg/mL (≈ 48.3 µM) | MIC (Klebsiella pneumoniae [26]): 4 µg/mL (≈ 12.1 µM) | MIC (Klebsiella pneumoniae [27]): 4 µg/mL (≈ 12.1 µM) | MIC (Klebsiella pneumoniae [28]): 2 µg/mL (≈ 6.04 µM) | MIC (Klebsiella pneumoniae [29]): 0.125 µg/mL (≈ 0.377 µM) | MIC (Klebsiella pneumoniae [30]): 0.125 µg/mL (≈ 0.377 µM) | MIC (Klebsiella pneumoniae [31]): 0.03 µg/mL (≈ 0.0905 µM)

C[C@H]1COc2c(N3CCN(C)CC3)c(F)cc3c(=O)c(C(=O)O)cn1c23.C[C@H]1COc2c(N3CCN(C)CC3)c(F)cc3c(=O)c(C(=O)O)cn1c23.O [LEVOFLOXACIN]
MIC (Escherichia coli [2]): 16 µg/mL | MIC (Escherichia coli [3]): 16 µg/mL | MIC (Escherichia coli [4]): 8 µg/mL | MIC (Escherichia coli [5]): 8 µg/mL | MIC (Streptococcus pneumoniae [8]): 0.125 µg/mL | MIC (Streptococcus pneumoniae [9]): 0.125 µg/mL | MIC [10]: 0.125 µg/mL | MIC [11]: 8 µg/mL | MIC [12]: 0.125 µg/mL | MIC [13]: 0.25 µg/mL | MIC [14]: 0.25 µg/mL | MIC [15]: 0.25 µg/mL | MIC (Staphylococcus aureus [16]): 0.125 µg/mL | MIC (Staphylococcus aureus [17]): 0.125 µg/mL | MIC (Staphylococcus aureus [18]): 0.125 µg/mL | MIC (Staphylococcus aureus [19]): 0.06 µg/mL | MIC (Staphylococcus aureus [20]): 32 µg/mL | MIC (Staphylococcus aureus [21]): 0.125 µg/mL | MIC (Staphylococcus aureus [22]): 0.125 µg/mL | MIC (Pseudomonas aeruginosa [23]): 16 µg/mL | MIC (Klebsiella pneumoniae [26]): 4 µg/mL | MIC (Klebsiella pneumoniae [27]): 8 µg/mL | MIC (Klebsiella pneumoniae [29]): 0.25 µg/mL | MIC (Klebsiella pneumoniae [30]): 0.06 µg/mL | MIC (Klebsiella pneumoniae [31]): 0.06 µg/mL
